A selection: hits, their analogues and other compounds. The true share with any hit is near 5.2%.
WNV NS2B-NS3 inh: blocks West Nile virus NS2B-NS3 protease activity | P06935 | z-score (test concentration not listed) | WNV NS2B-NS3 protease, fluorogenic substrate Ex360/Em465; active compounds read low | 65,000 tested, 0.18% active | AID 577; in the data active = z-score below about -3
Target sequence (P06935 1371-1501 limits assumed): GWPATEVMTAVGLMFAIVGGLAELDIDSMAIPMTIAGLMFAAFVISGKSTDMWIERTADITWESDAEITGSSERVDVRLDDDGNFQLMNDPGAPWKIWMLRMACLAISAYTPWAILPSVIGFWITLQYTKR
Target sequence (P06935 1502-1679 limits assumed): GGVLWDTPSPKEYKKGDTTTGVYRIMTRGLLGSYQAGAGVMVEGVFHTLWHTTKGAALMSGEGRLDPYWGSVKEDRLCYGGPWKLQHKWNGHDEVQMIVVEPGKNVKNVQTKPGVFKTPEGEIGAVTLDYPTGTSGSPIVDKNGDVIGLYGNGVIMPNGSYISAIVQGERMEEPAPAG
M1 agonist: activates the M1 muscarinic receptor; CHO-M1 cells, Fluo-4 calcium fluorescence, agonist mode; active compounds read high; B-score at 10 µM; 64,000 tested, 3% active; AID 626;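 active = fluorescence rise, raw or as B-score row- and column-corrected plate score, outside the 99.7% band of its plate's samples, either direction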
Ecoli WT expand: blocks growth of wild type E. coli BW25113 | AID 710 | growth inhibition, % at 100 µM | OD600 absorbance | 98,000 tested, 0.15% active;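 active = growth inhibition above about 50% at one test dose, limit read from the data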;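 note: growth measured after 20 h incubation at 37 °C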
M1 antag: blocks the rat M1 muscarinic receptor response to acetylcholine; 64,000 tested, 3.4% active; B-score at 10 µM; P08482; CHO-M1 cells, Fluo-4 calcium, ACh EC80 antagonist mode; active compounds read low;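 active = calcium fluorescence response, raw or row-and-column corrected B-score, differing from the plate sample mean either way at a set confidence level, mostly lower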
tolC growth inh: blocks growth of E. coli BW25113 tolC mutant; 65,000 tested, 2.2% active; OD615; growth inhibition, % at 10 µM (by protocol); AID 573;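 active = growth inhibition at or above a cutoff equal to the mean over every tested compound plus 3 SD, cut at about 60% in these data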;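 note: growth measured after 20 h incubation at 37 °C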
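Test system: E. coli BW25113 ΔtolC::kan bacteria; incubation: 37 °C, 20 h exposure; medium: LB broth supplemented with 50 µg/mL kanamycin; read-out basis: percent growth inhibition; signal: A615 absorbance measurement; compound: 10 µM final, single dose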
AP ELISA ortho: alternative pathway complement inhibition, orthogonal assay | Human serum alternative complement pathway, LPS-coated ELISA, C3 deposition; tested in compound mixtures | AID 1235 | inhibition, % at 5 µM | 62,000 tested, 0.08% active;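 active = inhibition above 30% in each of the two pooled mixtures holding the compound, so the lower value exceeds 30%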;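 note: 0% = serum in Mg-EGTA without compound and 100% = EDTA serum blank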
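Test system: human serum alternative complement pathway, C3 deposition on LPS-coated wells; also added: Plate-bound LPS; doses: 5 µM per compound in ten-compound mixtures; schedule: 1 h at 37 °C; detection: Anti-C3 ELISA, OD 450 nm; evaluation: percent inhibition of C3 deposition onto LPS; repeats: two pool placements per compound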
Numbers without * were called inactive; . = not tested or not shown.

SMILES	WNV NS2B-NS3 inh	M1 agonist	Ecoli WT expand	M1 antag	tolC growth inh	AP ELISA ortho
CCn1c2ccccc2c2cc(NC(=O)c3ccco3)ccc21	-1.39	-0.0855	-6.0	0.991	87.4*	10.0
Nc1nc(CN2CCCCCC2)nc(Nc2ccccc2)n1	.	.	9.0	.	.	.
Clc1ccc2nc(NC3=NCN(CCN4CCOCC4)CN3)nc(-c3ccccc3)c2c1	-0.89	0.8	.	-15*	.	-0.9
Cc1ccc(NC(=O)NCCCc2ccccc2)cc1	.	.	-1.0	.	.	.
COc1ccccc1N1CCN(C(=O)c2sc3nc(-c4ccc(F)cc4)cn3c2C)CC1	-0.5	1.1	-6.0	-0.16	5.0	-3.7
CCCc1[nH][nH]c(=O)c1C(c1ccccc1)C(C#N)C#N (stereo not given)	0.07	0.0239	3.0	1.22*	2.2	14.2
O=C(c1ccc(COc2ccc3c(c2)CCC3)o1)N1CCN(c2ccccc2)CC1	0.32	-0.828	.	-0.432	67.3*	.
CCNc1nc(CC)nc2c1oc1ccccc12	0.32	-1.05	-1.0	-1.32	8.0	-6.1
CCN1/C(=C(\O)c2ccccc2)C(=O)c2ccccc2S1(=O)=O	0.49	0.928	12.0	0.567	89.1*	12.1
COc1cccc(-c2nc(-c3ccccc3)no2)c1	-0.03	-0.203	3.0	0.0908	98.9*	24.8
CCOC(=O)c1[nH]c(C)c(C(=O)Nc2cc(OC)ccc2OC)c1C	-0.88	0.165	-2.0	0.181	-2.2	7.6
CN1CC(c2ccc(C#N)cc2)C2(COc3ccccc3C2=O)C12C(=O)Nc1ccccc12 (stereo not given)	.	.	-1.0	.	.	.
COc1ccc(CN(Cc2ccccn2)C(=O)CN2C(=O)COc3ccccc32)cc1	1.29	1.85	-6.0	-0.0302	6.7	7.2
CN1C(=O)Cc2cc(S(=O)(=O)N3CCOCC3)ccc21	-0.18	0.313	3.0	-0.64	-24.3	-6.1
Cc1ccc(C2=NN3C(C(=O)c4ccccc4)Oc4ccccc4C3C2)cc1 (stereo not given)	.	.	-14.0	.	.	.
CCCc1[nH][nH]c(=O)c1C(c1ccc(Br)cc1)C(C#N)C#N (stereo not given)	.	.	4.0	.	.	.
Cc1cc(Cl)ccc1OC(C)C(=O)Nc1ccccc1N1CCOCC1 (stereo not given)	2.94	-0.00262	-11.0	0.0248	66.1*	14.8
Nc1nc(Nc2cccc(F)c2)nc2ccccc12	0.78	-1.02	63.0*	-0.712	25.3	7.2
CCN1c2cccc3cccc(c23)S1(=O)=O	.	.	-2.0	.	.	.
Cc1ccc(S(=O)(=O)c2c(N)n(Cc3ccco3)c3nc4ccccc4nc23)cc1C	.	.	-8.0	.	.	.
N#Cc1nc(COc2ccc(Cl)cc2)oc1N1CCCCCC1	0.8	0.137	-1.0	0.254	65.6*	15.4
Cc1cc(NC(=O)CS(=O)(=O)c2cn(Cc3cccc(F)c3)c3ccccc23)no1	1.42	1.73	-14.0	3.61*	24.1	5.8
O=C(c1ccc(COc2ccccc2Br)o1)N1CCCCCC1	0.26	-0.266	-5.0	-0.132	61.3*	17.3
O=C(c1noc2c1CCc1ccccc1-2)N1CCCc2ccccc21	-0.42	1.16	-10.0	-0.121	98.7*	3.7
COC(=O)c1ccc(CSc2ccc3nnc(-c4ccccn4)n3n2)o1	1.14	0.3	-2.0	0.51	-0.3	21.6
SMILES	WNV NS2B-NS3 inh	M1 agonist	Ecoli WT expand	M1 antag	tolC growth inh	AP ELISA ortho
Cn1c(=O)oc2cc(S(=O)(=O)Nc3ccc4c(c3)OCCO4)ccc21	-1.06	-0.491	-2.0	-0.591	-6.4	.
O=C(Nc1nnc(-c2ccccc2)o1)c1nc2ccccc2s1	0.59	1.47	.	0.0779	73.4*	16.7
Cc1ccc(S(=O)(=O)n2nc(OC(=O)c3ccco3)cc2N)cc1	-5.35*	1.03	-2.0	0.0407	-8.8	-8.0
CCCCC(=O)Nc1ccc(NC(=O)CCCC)nc1	-0.36	1.57	-6.0	0.473	-16.9	68.8*
OC(CNCC(c1ccco1)N1CCCCC1)c1ccccc1 (stereo not given)	0.31	0.797	3.0	0.646	0.3	16.2
CC1(c2ccc(Cl)c(Cl)c2)NC(=S)N2C1NC(=S)N2c1ccccc1 (stereo not given)	.	.	9.0	.	.	.
Cc1ccc(-n2nnnc2SCC(=O)c2cc(C)n(CC3CCCO3)c2C)cc1 (stereo not given)	-1.09	-0.464	.	0.0114	12.4	14.8
COCc1nnc(NC(=O)c2ccc(S(=O)(=O)N(C)C3CCCCC3)cc2)o1	-0.07	0.138	6.0	0.431	95.4*	0.8
COC(=O)c1ccccc1NC(=O)CSc1nc(O)cc(=O)n1C1CCCC1	0.38	43.8*	8.0	0.686	12.9	11.9
O=C1CC(N2CCN(c3ccc(S(=O)(=O)N4CCCC4)cc3)CC2)C(=O)N1c1ccc(F)cc1 (stereo not given)	0.43	-2.46	-10.0	-0.673	1.3	0.6
Cc1ccc(C)c(N2CCN(C(=O)Cn3c(=O)[nH]c4ccsc4c3=O)CC2)c1	.	.	6.0	.	.	.
CCC(=O)NC(=S)Nc1cccc(Cl)c1N1CCCCC1	.	.	-5.0	.	.	.
S=C(c1ccc(-c2ccc(Cl)cc2Cl)o1)N1CCCCC1	.	.	-10.0	.	.	.
CCN(Cc1ccccc1)C(=O)CCc1nc(-c2ccc(C)cc2)no1	-0.22	-0.195	-9.0	0.141	88.0*	4.5
COc1cc(S(=O)(=O)N2CCOCC2)ccc1NC(=O)CSc1nnc(N)s1	-1.17	0.0438	-9.0	-0.022	-3.6	33.2*
Cc1ccc(C)c(C(=O)n2cnnc2N)c1	0.82	1.01	5.0	0.114	-5.4	33.6*
O=C(c1cccnc1)N1CCCc2ccccc21	-0.33	-2.97*	-3.0	0.0284	-10.2	-9.0
CCn1c(SCC(=O)Nc2nc(-c3ccc(C)cc3)cs2)nnc1-c1ccccc1O	-0.4	-0.0462	-8.0	-0.171	84.4*	15.4
Cc1noc(C)c1CSc1nnc2sc3ccccc3n12	0.59	-0.0497	-4.0	0.257	-5.5	5.5
CC1(C)Cc2c(sc(NC(=O)c3ccco3)c2C#N)CO1	-1.57	0.133	4.0	-0.357	3.2	-2.4
CC(=O)Oc1cc2c(C(=O)NCc3ccncc3)c(C)oc2c2ccccc12	0.18	6.13*	.	2.01*	3.3	11.3
Cc1cc(C)c2ccc(N)nc2c1O	0.67	0.32	96.0*	-0.0352	39.5	8.6
CCCCN1C(=S)SC(C)(C)C1/[N+]([O-])=C/c1cccnc1 (stereo not given)	.	.	4.0	.	.	.
CCn1c(-c2ccccc2Cl)nn(CC(=O)Nc2ccccc2C)c1=S	.	.	0.0	.	.	.
CCOC(=O)N1CCC(Nc2c(OCC)c(=O)c2=O)CC1	1.29	-0.00589	-2.0	-0.174	-12.4	4.6
CN(Cc1ccccc1)C(=O)CSc1nc2ccccc2c(=O)n1Cc1ccco1	0.26	1.68	-30.0	-1.07	67.2*	9.6
Cc1c(C(=O)NCc2ccc3c(c2)OCO3)oc2ccc(Br)cc12	.	.	0.0	.	.	.
CC(C)OC(=O)c1nn2c(C(F)(F)F)cc(-c3ccc(Br)o3)nc2c1Br	0.17	9.75*	-9.0	-0.0099	6.0	.

Assay outcomes: PubChem BioAssay, several laboratories
